Format in all cases: functional, Homo sapiens
The subject of one test is SF-268. Nature of the test: In vitro antitumor activity determined against SF-268 cells expressed as percent of growth of the treated cells compared to untreated cells. Also noted: concentration or dose not given beside the values. In outline: (§1)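 NCI 3-cell-line prescreen (MCF7 breast, NCI-H460 lung, SF-268 CNS). Cells inoculated and incubated in microtiter plates, then exposed to test agent at a single concentration for 48 h. Alamar blue end-point read-out. Value is percent growth of treated cells relative to untreated cells.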

In test [1] the test system is MCF7S. Nature of the test: In vitro antitumor activity determined against MCF-7 cells (breast) expressed as percent of growth of the treated cells compared to untreated cells. An outline of the steps:
as §1

In another test the test system is NCI-H460. As to the kind of experiment: In vitro antitumor activity determined against NCI-H460 cells expressed as percent of growth of the treated cells compared to untreated cells. Also noted: concentration or dose not given beside the values. In outline: as §1
The subject of test [2] is MCF7S. As to the kind of experiment: In vitro antitumor activity determined against MCF-7 cells expressed as percent of growth of the treated cells compared to untreated cells. Also noted: concentration or dose not given beside the values. An outline of the steps:
as §1

Consider `O=[N+]([O-])c1cc(-[n+]2cc([O-])on2)ccc1Cl`, for which the Cell growth in the test on SF-268 is 9%; with MCF7S [1] it was 44%; with NCI-H460, 91%.
Consider `O=[N+]([O-])c1cc(-[n+]2cc([O-])on2)ccc1N1CCC1`, for which the Cell growth worked out at 95% in the test on SF-268, 75% in the test with MCF7S [2] and 95% in the test on NCI-H460.
Turning to `O=[N+]([O-])c1cc(-[n+]2cc([O-])on2)ccc1N1Cc2ccccc2C1`, the values for the Cell growth with SF-268, with MCF7S [2] and in the test on NCI-H460 were 95%, 75% and 76%, respectively.
The like results for `CCN(CC)c1ccc(-[n+]2cc([O-])on2)cc1[N+](=O)[O-]` were, in that order, 95%, 85% and 92%.
`O=[N+]([O-])c1cc(-[n+]2cc([O-])on2)ccc1F`: the Cell growth in the test with SF-268, in the test with MCF7S [2] and in the test on NCI-H460 was 0% throughout.
In the case of `O=[N+]([O-])c1cc(-[n+]2cc([O-])on2)ccc1N1CCc2ccccc21`, the Cell growth is recorded as 96% in the test with SF-268, 82% with MCF7S [2] and 87% in the test on NCI-H460.

The values are drawn from ChEMBL document CHEMBL1146622, “Synthesis and biological evaluation of a novel phenyl substituted sydnone series as potential antitumor agents” (2003).
